By ED50 is commonly meant the dose at which the effect has come halfway, by size or by number of responders. By inhibition is commonly meant the share of the control response that was lost under treatment. For orientation: TD50 means the 50% point of the dose-response relation for the toxic effect studied.

Series [1] has as its system Mus musculus. As to the kind of experiment: Antinociceptive activity in CD1 albino mouse assessed as reduction of formalin-induced licking response in neurogenic phase at 70.08 mg/kg, ip preincubated for 30 mins measured after 5 mins. Further details: scale not given: the % may be the effect or the level left. The series is classed as functional.
Series [2] concerns Mus musculus. Put plainly: Anticonvulsant activity in CD1 albino mouse assessed as protection against subcutaneous pentylenetetrazole-induced seizures at 300 mg/kg, ip after 0.5 hrs. It is filed as functional, organism-based. The essentials: (§1)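 Male CD-1 mice (16-26 g), compounds ip in 0.5% methylcellulose/water at 30, 100 or 300 mg/kg, 3-4 per group. At 0.5 or 4 h, pentylenetetrazole 85 mg/kg was injected sc. Protection was absence of clonic convulsions (at least 5 s) over a 30 min observation. Minimum active dose recorded.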

Series [3] deals with Mus musculus. Put plainly: Anticonvulsant activity in ip dosed CD1 albino mouse assessed as time to peak effect. It is filed as functional. The essentials: (§2)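 Quantitation in male CD-1 mice dosed ip at the previously estimated time of peak effect. Seizures were induced by MES or by sc pentylenetetrazole 85 mg/kg; rotarod at 10 rpm assessed motor impairment. Groups of six, at least three doses giving 10-90% effect.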

Series [4] concerns Mus musculus. Put plainly: Neurotoxicity in CD1 albino mouse assessed as acute motor impairment at 300 mg/kg, ip after 4 hrs by rotarod test. The series is classed as toxicity, organism-based. As to conditions: in vivo. The essentials: (§3)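 Male CD-1 mice given 30, 100 or 300 mg/kg ip in 0.5% methylcellulose, tested at 0.5 and 4 h. Motor impairment was scored as failure to keep balance for at least 1 min on a rod rotating at 10 rpm. Minimum dose causing impairment reported.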
Background: In the rotarod test animals must keep their balance on a rotating rod.

In series [5] the test system is Mus musculus. Put plainly: Antinociceptive activity in CD1 albino mouse assessed as reduction of formalin-induced licking response in inflammatory phase at 70.08 mg/kg, ip preincubated for 30 mins measured after 25 to 30 mins. It is filed as functional. Further details: scale not given: the % may be the effect or the level left.
For series [6], the system named is Mus musculus. As to the kind of experiment: Anticonvulsant activity in ip dosed CD1 albino mouse assessed as time to peak effect by 6Hz psychomotor seizure test. The series is classed as functional. The essentials: (§4)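 6-Hz corneal stimulation at 32 mA (6 Hz, 3 s) in male CD-1 mice dosed ip. Groups of six received several doses until at least three points fell between 10 and 90% protection. […] PI = TD50/ED50 (rotarod).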

In series [7] the test system is Mus musculus. Put plainly: Anticonvulsant activity in ip dosed CD1 albino mouse assessed as protection against maximal electroshock-induced seizures. The series is classed as functional. On the technique in general: Protection in the maximal electroshock model is a classic sign of anticonvulsant action.
Series [8] has as its system Mus musculus. As to the kind of experiment: Antinociceptive activity in CD1 albino mouse assessed as reduction of formalin-induced licking response in inflammatory phase at 70.08 mg/kg, ip preincubated for 30 mins measured after 15 to 20 mins. It is filed as functional. The arrangement: scale not given: the % may be the effect or the level left.
Series [9] deals with Mus musculus. As to the kind of experiment: Anticonvulsant activity in CD1 albino mouse assessed as protection against maximal electroshock-induced seizures at 100 to 300 mg/kg, ip after 0.5 hrs. It is filed as functional. The note with it: read-out: MED.
Series [10] relates to Mus musculus. Put plainly: Anticonvulsant activity in CD1 albino mouse assessed as protection against subcutaneous pentylenetetrazole-induced seizures at 300 mg/kg, ip after 4 hrs. It is filed as functional, organism-based. The essentials: as §1
The species entered for a further series is Rattus norvegicus. Put plainly: Displacement of [3H]BTX from voltage-sensitive Na+ channel site 2 in rat cerebral cortex synaptoneurosomes at 100 uM after 60 mins by liquid scintillation spectroscopic analysis. The series is classed as tissue-based. The essentials: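 Cerebral cortex synaptoneurosomes from rat, tested at 100 µM for inhibition of specific [3H]BTX binding to the voltage-sensitive Na+ channel site 2. Reported as % inhibition of control specific binding; run commercially.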

Series [11] deals with Mus musculus. Put plainly: Local anesthetic activity in CD1 albino mouse assessed prolongation of time reaction at 2 % concentration after 20 secs by tail immersion test relative to vehicle control. The series is classed as functional. The essentials: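 Compound at 1 or 2% in 0.5% methylcellulose, injected sc (0.2 ml) about 1 cm from the tail root of male CD-1 mice. After 15 min, the distal 3 cm of the tail was immersed in 50 ± 0.5 °C water and withdrawal time measured, cut off at 20 s. n=8; mean ± SEM; % prolongation relative to vehicle.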

The species named for series [12] is Mus musculus. Put plainly: Protection index, ratio of TD50 for CD1 albino mouse to ED50 for protection against maximal electroshock-induced seizures in CD1 albino mouse. The essentials:
as §2

Series [13] is filed under the species Mus musculus. As to the kind of experiment: Protection index, ratio of TD50 for CD1 albino mouse to ED50 for protection against 32 mA-current- for 3 secs induced seizure in CD1 albino mouse by 6Hz psychomotor seizure test. The essentials:
as §4

For series [14], the system named is Mus musculus. As to the kind of experiment: Anticonvulsant activity in ip dosed CD1 albino mouse assessed as protection against 32 mA-current- for 3 secs induced seizure by 6Hz psychomotor seizure test. It is filed as functional. The essentials:
as §4

Series [15] concerns Mus musculus. As to the kind of experiment: Neurotoxicity in CD1 albino mouse assessed as acute motor impairment at 100 to 300 mg/kg, ip after 0.5 hrs by rotarod test. The series is classed as toxicity, organism-based. As to conditions: in vivo. The essentials: as §3
Series [16] is described as follows: Neurotoxicity in ip dosed CD1 albino mouse assessed as acute motor impairment by rotarod test. The series is classed as toxicity, organism-based. The note with it: in vivo. The essentials:
as §2

Series [17] has as its system Mus musculus. As to the kind of experiment: Anticonvulsant activity in CD1 albino mouse assessed as protection against maximal electroshock-induced seizures at 100 to 300 mg/kg, ip after 4 hrs. The series is classed as functional. The note with it: read-out: MED.
For series [18], the system named is Mus musculus. Put plainly: Antinociceptive activity in CD1 albino mouse assessed as reduction of formalin-induced licking response in inflammatory phase at 87.36 mg/kg, ip preincubated for 1 hr measured after 25 to 30 mins. The series is classed as functional. Further details: scale not given: the % may be the effect or the level left.
Series [19] deals with Mus musculus. Put plainly: Anticonvulsant activity in CD1 mouse assessed as protection against 32 mA-current- for 3 secs induced seizure at 100 mg/kg, ip after 1 hrs by 6Hz psychomotor seizure test. It is filed as functional. The essentials: (§5)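 Male CD-1 mice given 100 mg/kg ip in 0.5% methylcellulose, four per time point. Corneal stimulation at 32 mA, 0.2 ms monopolar rectangular pulses at 6 Hz for 3 s, from a constant-current device. A mouse was protected if it resumed normal exploratory behavior within 10 s. Reported as number protected over number tested.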

Series [20] concerns Mus musculus. Put plainly: Antinociceptive activity in CD1 albino mouse assessed as reduction of formalin-induced licking response in inflammatory phase at 87.36 mg/kg, ip preincubated for 1 hr measured after 15 to 20 mins. The series is classed as functional. Further details: scale not given: the % may be the effect or the level left.
Series [21] relates to Mus musculus. Put plainly: Antinociceptive activity in CD1 albino mouse assessed as reduction of formalin-induced licking response in neurogenic phase at 87.36 mg/kg, ip preincubated for 1 hr measured after 5 mins. It is filed as functional, organism-based.
For series [22], the system named is Mus musculus. Put plainly: Anticonvulsant activity in CD1 mouse assessed as protection against 32 mA-current- for 3 secs induced seizure at 100 mg/kg, ip after 0.5 hrs by 6Hz psychomotor seizure test. It is filed as functional. The essentials: as §5
The test system of series [23] is Mus musculus. Put plainly: Neurotoxicity in CD1 albino mouse assessed as acute motor impairment at 300 mg/kg, ip measured after 0.5 hrs by rotarod test. The series is classed as toxicity, organism-based. The note with it: in vivo. The essentials: as §3

SMILES strings stand for the structures. Active and inactive are the calls of the source. The calls are words filed in the database; no cut-off is given here. A value given as a limit tells only on which side of the number the result lay.

`CCC1(C)CC(=O)N(CC(=O)N2CCN(c3cccc(C(F)(F)F)c3)CC2)C1=O` (stereo not given): the Activity was 40% in the series on Mus musculus [1]; “Non-toxic” in the series on Mus musculus [4]; 99% in the series with Mus musculus [5]; 100% in the series with Mus musculus [8]; 46% in the series on Mus musculus [11]. The outcome in the series on Mus musculus [2] and with Mus musculus [10] was inactive. In addition, the Time in the series on Mus musculus [3] and in the series on Mus musculus [6] was 0.5 h throughout. Further, the ED50 came out at 70.1 mg/kg with Mus musculus [7] and 90.3 mg/kg with Mus musculus [14]. For the same molecule, the minimal effective dose in the series on Mus musculus [9] and with Mus musculus [17] was 100 mg/kg in each case. The same molecule registered an inhibition in the series filed under Rattus norvegicus of 63.5%. Moreover, the “Ratio TD50/ED50” value in the series listed under Mus musculus [12] is 4.06; in the series listed under Mus musculus [13], 3.15. Moreover, in the series on Mus musculus [15], the MTC came out at 300 mg/kg. Besides, the TD50 in [16] stood at 285 mg/kg.

On to `CC1CC(=O)N(CC(=O)N2CCN(c3ccc(F)cc3)CC2)C1=O` (stereo not given), for which the Activity is recorded as 98% in the series with Mus musculus [18]; 75% with Mus musculus [19]; “Non-toxic” in the series on Mus musculus [4]; 95% in the series on Mus musculus [20]; 75% with Mus musculus [22]; 12% in the series with Mus musculus [11]. Besides, in the series on Mus musculus [23], the Activity entry is “Non-toxic”. Further, the result with Mus musculus [2], in the series with Mus musculus [21] and in the series with Mus musculus [10] was inactive. Besides, the Time in the series on Mus musculus [3] turned out to be 1 h. The ED50 in the series with Mus musculus [7] came out at 87.4 mg/kg. The minimal effective dose in the series on Mus musculus [9] turned out to be 300 mg/kg; in the series on Mus musculus [17] it was 100 mg/kg. The molecule also returned an inhibition in the series filed under Rattus norvegicus of 36.6%. Besides, in the series filed under Mus musculus [12], the “Ratio TD50/ED50” value is given as >3.43. For the same molecule, in series [16], the TD50 was > 300 mg/kg.

The values above are taken from ChEMBL document CHEMBL3774376, “Synthesis, and anticonvulsant activity of new amides derived from 3-methyl- or 3-ethyl-3-methyl-2,5-dioxo-pyrrolidin-1-yl-acetic acids” (Bioorg Med Chem, 2016).
